One assay relates to SK-BR-3. The experiment in a line: The IC50 value was measured on human breast cancer cell line SK-BR-3. The class given is functional, cell-based. Put shortly: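 SKBr3 breast cancer cells were seeded at 10^4 cells/well for exponential growth over 4 days. Graded compound concentrations were added 2 h after plating (4 wells per concentration), with continuous exposure for 4 days and MTT growth readout. Each experiment was done at least twice, and IC50 was derived from the cumulative data.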

For assay [1], the system named is V79. The experiment in a line: The IC50 value was measured on V79 cells in the presence of air using MTT assay. It counts as functional, cell-based. To be noted: Cricetulus griseus. In outline:
(§1)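 V79 Chinese hamster cells were exposed to drug under aerobic (air) or hypoxic (N2) conditions. After the drug was removed, cells proliferated for 3 days before MTT assay. IC50 is the concentration killing 50% of cells under the initial treatment condition.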
Background: Formazan colour is commonly taken as a measure of viable cells.

The subject of assay [2] is V79. The experiment in a line: The IC50 value was measured on V79 cells in the presence of nitrogen using MTT assay. The following applies: Cricetulus griseus. It counts as functional, cell-based. Put shortly: as §1
A short description of assay [3]: Ratio of IC50 against V79 cells in the presence of air to that of nitrogen. It counts as functional.

This is an account of results in ChEMBL document CHEMBL1128261, “Synthesis and biological activity of thiazolylindolequinones, analogues of the natural product BE 10988” (J Med Chem, 1995).

As for `COC1=CC(=O)c2c(c(-c3nc(C)cs3)cn2C)C1=O`, the IC50 in the assay with SK-BR-3 amounted to 1.4 µM; in the assay with V79 [1], 72.9 µM; in the assay with V79 [2] it was 47.7 µM. Further, the Ratio in assay [3] was determined as 1.5.

`Cn1cc(-c2nc(C(N)=O)cs2)c2c1C(=O)C=C(N)C2=O`: the 50% inhibitory concentration (IC50) came to 8.7 µM with SK-BR-3, 6.2 µM in the assay with V79 [1] and 5.1 µM with V79 [2]. Also, the Ratio in assay [3] turned out to be 1.2.

Consider `CCOC(=O)c1nc(-c2cn(C)c3c2C(=O)C(OC)=CC3=O)cs1`, for which the figures for the IC50 in the assay with SK-BR-3, with V79 [1] and with V79 [2] were 16.9 µM, 38.7 µM and 60.9 µM, respectively. Moreover, in assay [3], the Ratio was 0.64.

`CCOC(=O)c1coc(-c2cn(C)c3c2C(=O)C(OC)=CC3=O)n1`: the IC50 with SK-BR-3 turned out to be 4.8 µM; in the assay with V79 [1] it was 51.7 µM; in the assay on V79 [2], 46 µM. Moreover, the Ratio in assay [3] is 1.1.

Consider `Cc1csc(-c2cn(C)c3c2C(=O)C(=N)C=C3O)n1`, for which the IC50 in the assay with SK-BR-3 was 0.73 µM; in the assay on V79 [1] it was 10.3 µM; in the assay on V79 [2], 6 µM. Also, the Ratio in assay [3] is reported as 1.7.

Regarding `Cn1cc(-c2csc(C(N)=O)n2)c2c1C(=O)C=C(N)C2=O`, the values for the IC50 in the assay with SK-BR-3, in the assay on V79 [1] and in the assay on V79 [2] were 4.1 µM, 5.5 µM and 4.1 µM, respectively. In addition, in assay [3], the Ratio is 1.3.

With `O=C1c2c(O)ccc(O)c2C(=O)c2c(NCCNCCO)ccc(NCCNCCO)c21` [MITOXANTRONE], the IC50 with SK-BR-3 was 0.016 µM.

On to `CCOC(=O)c1csc(-c2cn(C)c3c2C(=O)C(OC)=CC3=O)n1`, for which the IC50 in the assay with SK-BR-3 worked out at 27.8 µM; with V79 [1] it was 423 µM; in the assay with V79 [2] it was 345 µM. For the same compound, the Ratio in assay [3] stood at 1.2.

What is called IC50 is the concentration at which inhibition is half-maximal.
